Source: paper PMC9894006 (Journal of Insect Science, 2023)
“And” between values parts separate entries of the source, which are not always exact repeats. Equal values may be shown once.

How the values were obtained:
[1] = test system: antennae of adult B. odoriphaga; details: ref Yang et al. 2019; cited from earlier work
B. odoriphaga females = details: ref Yang et al. 2019; cited from earlier work
recombinant BodoOBP10 [2] = biological target: T1, recombinant BodoOBP10 (Bradysia odoriphaga, UniProt A0A2S0X9G4); assay: Competitive fluorescence binding assay with 1-NPN as reporter; details: competitive dissociation constant from IC50, 1-NPN reporter
T1 sequence (A0A2S0X9G4 20-144): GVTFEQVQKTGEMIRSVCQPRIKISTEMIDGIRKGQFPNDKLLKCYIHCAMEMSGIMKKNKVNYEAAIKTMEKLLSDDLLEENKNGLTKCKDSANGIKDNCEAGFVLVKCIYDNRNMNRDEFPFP
Outline: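 Refolded, Ni-purified, tag-cleaved BodoOBP10 (2 µM stock, 20 mM Tris-HCl pH 7.4) was titrated with test compounds (1 mM methanol stocks) displacing the 1-NPN reporter. Ex 337 nm, em 350–500 nm. IC50 is the ligand concentration halving initial fluorescence. Ki = [IC50]/(1 + [1-NPN]/K1-NPN), using free 1-NPN and the protein/1-NPN dissociation constant. Triplicate means.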

[3] = test system: antennae of B. odoriphaga adult females; assay: Electroantennogram; parameters: species or system Bradysia odoriphaga; details: odorant at 10 μg/μL, adult females 12 h after emergence
Outline: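 30 nL of 6 μg/μL dsOBP10 or dsGFP was injected into one-day-old pupal abdomens; knockdown was checked by RT-qPCR in triplicate. Antennae of females 12 h post-emergence were detached, base on reference and tip on recording glass electrodes. Stimulus was 10 μl of a 10 μg/μL sulfur volatile on filter paper, pipetted after 10 s. Hexane control was given before and after. Ten replicates; one-way ANOVA with Tukey, means ± SE.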

male B. odoriphaga = details: ref Li et al. 2008; cited from earlier work
recombinant BodoOBP10 [4] = biological target: T1, recombinant BodoOBP10; assay: Binding curve of the fluorescence reporter 1-NPN
Outline: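 Recombinant BodoOBP10 was expressed in E. coli BL21(DE3) from pBM30 with 0.5 mM IPTG for 12 h at 28°C. Inclusion bodies were solubilised in 50 mM Tris pH 6.8 with 0.2% Triton X-100 and 6 M guanidine HCl. Protein was Ni-affinity purified and the His tag removed by enterokinase. Protein stock was 2 µM in 20 mM Tris-HCl pH 7.4; 1-NPN stock was 1 mM in methanol. Ex 337 nm, em 350–500 nm, 10-nm slit; triplicate means.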

Question: Which results are given for `C=CCSSCC=C` [Diallyl disulfide]?
Answer: EAG responses / antennal preference of B. odoriphaga adults [1]: stimulate the EAG responses; female oviposition (B. odoriphaga females): stimulate female oviposition; Ki (recombinant BodoOBP10 [2]): 8.01 µM and < 10 µM; EAG response in dsOBP10-injected insects compared with control (dsGFP-injected) [3]: significantly reduced; EAG response in dsOBP10-injected insects compared with control (dsGFP-injected) ([3]; listed as diallyl disulﬁde): reduced

Question: Which results are given for `CCCCCCCCCCCCCCCCC` [n- Heptadecane, n-Heptadecane]?
Answer: behavioral responses in male B. odoriphaga (male B. odoriphaga): can lead to behavioral responses; Ki (recombinant BodoOBP10 [2]): > 50 µM

Question: Which Ki (recombinant BodoOBP10 [4]) does the source give for `c1ccc(Nc2cccc3ccccc23)cc1` [1-NPN, N-phenyl-1-naphthylamine] here?
Answer: Its Ki is 0.78 µM.
